Reference: ChEMBL document CHEMBL3351368, “Biphenyl-4-carboxylic acid [2-(1H-indol-3-yl)-ethyl]-methylamide (CA224), a nonplanar analogue of fascaplysin, inhibits Cdk4 and tubulin polymerization: evaluation of in vitro and in vivo anticancer activity” (J Med Chem, 2014)
≈ marks a conversion by molar mass, not a printed value. Calls of active or inactive are those of the source.

Legend:
NCI-H358 [1] = experiment: Cell cycle arrest in human NCI-H358 cells assessed as accumulation of cells at S phase at IC50 concentration after 12 hrs by flow cytometry in presence of nocodazole for 18 hrs (reference value: 10%); type: functional
NCI-H1299 = experiment: Induction of apoptosis in p53 null, pRb+ human NCI-H1299 cells assessed as fragmented nuclei/distrupted cell membrane at 1 to 10 uM by DAPI staining-based flow cytometry; conditions: TDE = time-dependent effect
Mus musculus = experiment: Toxicity in human HCT116 cells xenografted in SCID mouse assessed as change in body weight at 100 mg/kg, ip relative to untreated control; type: organism-based, HCT-116; design: dose 100 mg/kg, route intraperitoneal; conditions: in vivo
Outline: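 SCID male mice, 18-25 g, 6-8 weeks old, received 6.6 × 10^6 HCT-116 cells subcutaneously on the dorsal side. Randomized into groups of 7 at 4-6 mm tumors (about 5 days), then dosed intraperitoneally for 9 consecutive days. Tumor size recorded every 2-5 days, weight = L×W²×0.5; %GI = 100 − %T/C. Body weight taken daily relative to start; Student t-test.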

LS174T = experiment: Increase in p27 level in p53+, pRb+ human LS 174T cells at IC50 concentration after 24 hrs by Western blot analysis
Homo sapiens = species on record: Homo sapiens; experiment: Selectivity ratio of IC50 for human CDK2/cyclin A to IC50 for human CDK4/cyclin D1
NCI-H358 [2] = experiment: Cell cycle arrest in human NCI-H358 cells assessed as accumulation of cells at G0/G1 phase at IC50 concentration after 12 hrs by flow cytometry in presence of nocodazole for 18 hrs (reference value: 40%); type: functional
[3] = AUC (0 to infinity) in BALB/c mouse at 10 mg/kg, po; type: ADME, organism-based; design: time infinity, dose 10 mg/kg, route oral; conditions: plasma
Outline: (§1)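 BALB/c mice given a single dose of 1.0 mg/kg IV or 10 mg/kg orally; plasma concentration followed over time and pharmacokinetic parameters derived from the time-concentration profile.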

[4] = Clearance in BALB/c mouse at 1 mg/kg, iv; type: ADME, organism-based; design: dose 1 mg/kg, route intravenous; conditions: in vivo; outline: as §1
A549 [5] = experiment: Reduction cyclin B1 level in p53+, pRb+ human A549 cells at IC50 concentration after 24 hrs by Western blot analysis
[6] = Growth inhibition of mouse BNL-SVA.8 cells after 48 hrs by MTT assay; type: functional
Outline: (§2)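 MTT cell proliferation assay. IC50 (µM) was defined as the concentration giving 50% inhibition of cell growth.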

CDK9/cyclin T1 = CDK9/cyclin T1 (Homo sapiens, UniProt P50750); experiment: Binding affinity to human CDK9/cyclinT1; type: protein-complex assay
MiaPaCa = experiment: Induction in cyclin B1 level in p53His273 mutant, pRb+ human MiaPaCa cells at IC50 concentration after 48 hrs by Western blot analysis; type: functional
NCI-H358 [7] = experiment: Induction of apoptosis in p53 null, […] human NCI-H358 cells assessed as fragmented nuclei/distrupted cell membrane at 1 to 10 uM by DAPI staining-based flow cytometry; conditions: TDE = time-dependent effect
[8] = Growth inhibition of p53+, pRb+ human NCI-H460 cells after 48 hrs by MTT assay; type: functional, cell-based; conditions: NCI-H460, 48 h; outline: as §2
NCI-H358 [9] = experiment: Cell cycle arrest in human NCI-H358 cells assessed as accumulation of cells at G2/M phase at IC50 concentration after 12 hrs by flow cytometry in presence of nocodazole for 18 hrs (reference value: 42%); type: functional
[10] = Efflux ratio of permeability across basolateral to apical side over apical to basolateral side in human Caco2 cells; type: ADME, cell-based; conditions: Caco-2
NCI-H358 [11] = experiment: Cell cycle arrest in human NCI-H358 cells assessed as accumulation of cells at G2/M phase at IC50 concentration after 18 hrs by flow cytometry in presence of […] uM hydroxyurea for 18 hrs (reference value: 33%); type: functional
[12] = target: Epidermal growth factor receptor (Homo sapiens) (UniProt P00533); experiment: Inhibition of human EGFR assessed as enzyme activity at 10 uM
NCI-H358 [13] = experiment: Cell cycle arrest in human NCI-H358 cells assessed as accumulation of cells at S phase at IC50 concentration after 18 hrs by flow cytometry in presence of […] uM hydroxyurea for 18 hrs (reference value: 12%); type: functional
[14] = target: CDK6/cyclin D1 (Homo sapiens) (UniProt P24385+Q00534); experiment: Inhibition of human CDK6/cyclinD1 assessed as enzyme activity at 10 uM; type: protein-complex assay
[15] = AUC (0 to infinity) in BALB/c mouse at 1 mg/kg, iv; type: ADME, organism-based; design: time infinity, dose 1 mg/kg, route intravenous; conditions: plasma; outline: as §1
[16] = Terminal half life in BALB/c mouse at 10 mg/kg, po; type: ADME, organism-based; design: dose 10 mg/kg, route oral; conditions: in vivo, read-out: beta t1/2 (converted); outline: as §1
[17] = target: Platelet-derived growth factor receptor (Homo sapiens) (UniProt P09619+P16234); experiment: Inhibition of human PDGFR assessed as enzyme activity at 10 uM; type: protein-complex assay
Tubulin (Homo sapiens) [18] = target: T1, Tubulin (Homo sapiens) (UniProt P68371+Q9H4B7+P0DPH7+P68366+Q13509+Q71U36+P04350+Q3ZCM7+P07437+P68363+Q9BQE3+Q6PEY2+Q13885+Q9BVA1+Q9BUF5); experiment: Inhibition of tubulin (unknown origin) polymerization assessed as decrease in Vmax measured at 25 uM by spectrophotometry
[19] = Solubility in simulated intestinal fluid; type: ADME
A549 [20] = experiment: Anticancer activity against p53+, pRb+ human A549 cells assessed as reduction in colony formation efficiency at 1.4 uM after 24 hrs by visual count/crystal violet staining method; type: functional; conditions: A549, 24 h
Outline: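 Long-term survival assay. A549 and Calu-1 cells treated with a range of concentrations, colonies counted, efficiency expressed as percent of colonies versus untreated cultures. Means and standard deviations of three independent experiments.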

[21] = target: Insulin-like growth factor 1 receptor (Homo sapiens) (UniProt P08069); experiment: Inhibition of human IGF-1R assessed as enzyme activity at 10 uM
Tubulin (Homo sapiens) [22] = target: T1, Tubulin (Homo sapiens); experiment: Inhibition of tubulin (unknown origin) polymerization assessed as decrease in Vmax measured at 2.5 uM by spectrophotometry; type: protein-complex assay
Outline: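 Purified tubulin polymerisation followed as absorbance increase over about 4000 s. Vmax (mOD/min) is taken as the read-out, with final polymer mass also noted. Compound is tested at 2.5, 5, 10 and 25 µM alongside untreated control, paclitaxel 10 µM (enhancer) and nocodazole 10 µM (inhibitor). Curves are the average of three independent experiments.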

[23] = Oral bioavailability in BALB/c mouse at 10 mg/kg; type: ADME, organism-based; conditions: in vivo; outline: as §1
[24] = target: Glycogen synthase kinase-3 beta (Homo sapiens) (UniProt P49841); experiment: Inhibition of human GSK3beta assessed as enzyme activity at 10 uM
Chain of Glycogen synthase kinase-3 beta (Homo sapiens) (P49841 whole entry, looked up): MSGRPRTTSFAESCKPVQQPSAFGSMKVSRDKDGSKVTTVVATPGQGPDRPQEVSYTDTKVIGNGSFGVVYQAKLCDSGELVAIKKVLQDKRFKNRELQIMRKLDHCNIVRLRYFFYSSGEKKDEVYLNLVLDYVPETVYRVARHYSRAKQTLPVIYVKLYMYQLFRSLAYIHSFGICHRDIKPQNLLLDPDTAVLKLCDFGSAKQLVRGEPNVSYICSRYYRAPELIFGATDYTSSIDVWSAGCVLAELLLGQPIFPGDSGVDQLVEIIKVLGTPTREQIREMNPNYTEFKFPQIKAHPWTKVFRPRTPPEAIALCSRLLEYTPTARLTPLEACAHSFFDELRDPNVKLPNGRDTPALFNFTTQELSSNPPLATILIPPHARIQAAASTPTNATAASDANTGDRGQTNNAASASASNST

Chain of Insulin-like growth factor 1 receptor (Homo sapiens) (P08069 31-736 limits assumed): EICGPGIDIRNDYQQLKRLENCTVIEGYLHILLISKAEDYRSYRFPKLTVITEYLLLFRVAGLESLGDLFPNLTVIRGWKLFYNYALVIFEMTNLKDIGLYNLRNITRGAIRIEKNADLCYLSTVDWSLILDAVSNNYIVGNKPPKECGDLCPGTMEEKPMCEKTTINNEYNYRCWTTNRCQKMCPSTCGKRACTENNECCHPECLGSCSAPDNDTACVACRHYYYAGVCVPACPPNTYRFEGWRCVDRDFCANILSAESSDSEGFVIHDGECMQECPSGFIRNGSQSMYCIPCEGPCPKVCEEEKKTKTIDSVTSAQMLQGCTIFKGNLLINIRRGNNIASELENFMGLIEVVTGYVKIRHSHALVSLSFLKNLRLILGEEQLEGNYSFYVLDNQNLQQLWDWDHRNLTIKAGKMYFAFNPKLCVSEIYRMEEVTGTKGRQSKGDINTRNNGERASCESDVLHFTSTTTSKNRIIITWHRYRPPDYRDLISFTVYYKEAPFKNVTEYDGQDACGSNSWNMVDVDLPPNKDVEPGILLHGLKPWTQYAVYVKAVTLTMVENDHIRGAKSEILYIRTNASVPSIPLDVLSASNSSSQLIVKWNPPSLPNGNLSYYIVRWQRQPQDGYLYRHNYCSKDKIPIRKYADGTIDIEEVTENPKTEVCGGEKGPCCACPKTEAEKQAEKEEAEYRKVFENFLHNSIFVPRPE
Chain of Insulin-like growth factor 1 receptor (Homo sapiens) (P08069 741-1367 limits assumed): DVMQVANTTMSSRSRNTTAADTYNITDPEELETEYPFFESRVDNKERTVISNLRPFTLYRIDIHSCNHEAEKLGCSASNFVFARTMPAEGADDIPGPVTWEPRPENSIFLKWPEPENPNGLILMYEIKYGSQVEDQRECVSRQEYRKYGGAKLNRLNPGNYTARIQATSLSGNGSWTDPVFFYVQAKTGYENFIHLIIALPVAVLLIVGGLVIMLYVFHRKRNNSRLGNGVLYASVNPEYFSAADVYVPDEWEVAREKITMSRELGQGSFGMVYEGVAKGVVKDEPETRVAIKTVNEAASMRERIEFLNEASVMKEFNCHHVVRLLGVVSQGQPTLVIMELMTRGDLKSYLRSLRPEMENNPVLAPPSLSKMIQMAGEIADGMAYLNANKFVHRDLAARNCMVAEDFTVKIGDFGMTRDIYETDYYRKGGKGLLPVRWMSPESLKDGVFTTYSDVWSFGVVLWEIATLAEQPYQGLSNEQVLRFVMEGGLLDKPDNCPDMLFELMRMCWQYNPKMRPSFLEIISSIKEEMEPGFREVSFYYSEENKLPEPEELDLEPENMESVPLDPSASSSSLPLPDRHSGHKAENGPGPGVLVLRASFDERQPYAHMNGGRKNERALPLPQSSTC
Chain of CDK9/cyclin T1 (O60563 whole entry): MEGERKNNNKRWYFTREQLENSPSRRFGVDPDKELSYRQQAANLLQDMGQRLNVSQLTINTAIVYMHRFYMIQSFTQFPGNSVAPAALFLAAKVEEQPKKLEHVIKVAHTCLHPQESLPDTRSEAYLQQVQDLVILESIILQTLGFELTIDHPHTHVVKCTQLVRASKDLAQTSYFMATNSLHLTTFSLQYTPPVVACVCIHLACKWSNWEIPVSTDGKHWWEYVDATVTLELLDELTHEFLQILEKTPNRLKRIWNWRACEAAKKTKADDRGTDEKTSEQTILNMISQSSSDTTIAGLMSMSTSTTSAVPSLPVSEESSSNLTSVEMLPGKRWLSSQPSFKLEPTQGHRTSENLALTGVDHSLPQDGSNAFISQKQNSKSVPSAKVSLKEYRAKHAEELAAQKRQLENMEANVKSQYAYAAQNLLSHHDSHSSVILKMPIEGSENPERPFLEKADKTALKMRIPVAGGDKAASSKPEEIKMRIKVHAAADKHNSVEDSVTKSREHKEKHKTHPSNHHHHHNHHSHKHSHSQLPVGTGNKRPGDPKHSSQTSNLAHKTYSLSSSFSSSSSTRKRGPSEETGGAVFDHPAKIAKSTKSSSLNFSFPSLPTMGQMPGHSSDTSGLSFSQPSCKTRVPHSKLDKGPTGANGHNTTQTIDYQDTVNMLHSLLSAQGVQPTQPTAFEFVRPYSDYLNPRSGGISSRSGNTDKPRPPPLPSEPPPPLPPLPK
Chain of CDK9/cyclin T1 (P50750 whole entry): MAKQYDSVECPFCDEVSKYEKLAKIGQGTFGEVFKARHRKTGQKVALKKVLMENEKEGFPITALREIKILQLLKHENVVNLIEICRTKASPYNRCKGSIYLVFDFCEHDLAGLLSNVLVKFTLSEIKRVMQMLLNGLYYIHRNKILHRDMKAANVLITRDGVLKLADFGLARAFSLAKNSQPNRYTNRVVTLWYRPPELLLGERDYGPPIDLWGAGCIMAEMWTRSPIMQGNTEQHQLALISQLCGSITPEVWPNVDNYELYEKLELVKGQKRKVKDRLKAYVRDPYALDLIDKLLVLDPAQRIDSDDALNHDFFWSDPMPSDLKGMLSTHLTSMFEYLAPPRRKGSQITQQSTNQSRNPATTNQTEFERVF
Chain of Epidermal growth factor receptor (Homo sapiens) (P00533 whole entry): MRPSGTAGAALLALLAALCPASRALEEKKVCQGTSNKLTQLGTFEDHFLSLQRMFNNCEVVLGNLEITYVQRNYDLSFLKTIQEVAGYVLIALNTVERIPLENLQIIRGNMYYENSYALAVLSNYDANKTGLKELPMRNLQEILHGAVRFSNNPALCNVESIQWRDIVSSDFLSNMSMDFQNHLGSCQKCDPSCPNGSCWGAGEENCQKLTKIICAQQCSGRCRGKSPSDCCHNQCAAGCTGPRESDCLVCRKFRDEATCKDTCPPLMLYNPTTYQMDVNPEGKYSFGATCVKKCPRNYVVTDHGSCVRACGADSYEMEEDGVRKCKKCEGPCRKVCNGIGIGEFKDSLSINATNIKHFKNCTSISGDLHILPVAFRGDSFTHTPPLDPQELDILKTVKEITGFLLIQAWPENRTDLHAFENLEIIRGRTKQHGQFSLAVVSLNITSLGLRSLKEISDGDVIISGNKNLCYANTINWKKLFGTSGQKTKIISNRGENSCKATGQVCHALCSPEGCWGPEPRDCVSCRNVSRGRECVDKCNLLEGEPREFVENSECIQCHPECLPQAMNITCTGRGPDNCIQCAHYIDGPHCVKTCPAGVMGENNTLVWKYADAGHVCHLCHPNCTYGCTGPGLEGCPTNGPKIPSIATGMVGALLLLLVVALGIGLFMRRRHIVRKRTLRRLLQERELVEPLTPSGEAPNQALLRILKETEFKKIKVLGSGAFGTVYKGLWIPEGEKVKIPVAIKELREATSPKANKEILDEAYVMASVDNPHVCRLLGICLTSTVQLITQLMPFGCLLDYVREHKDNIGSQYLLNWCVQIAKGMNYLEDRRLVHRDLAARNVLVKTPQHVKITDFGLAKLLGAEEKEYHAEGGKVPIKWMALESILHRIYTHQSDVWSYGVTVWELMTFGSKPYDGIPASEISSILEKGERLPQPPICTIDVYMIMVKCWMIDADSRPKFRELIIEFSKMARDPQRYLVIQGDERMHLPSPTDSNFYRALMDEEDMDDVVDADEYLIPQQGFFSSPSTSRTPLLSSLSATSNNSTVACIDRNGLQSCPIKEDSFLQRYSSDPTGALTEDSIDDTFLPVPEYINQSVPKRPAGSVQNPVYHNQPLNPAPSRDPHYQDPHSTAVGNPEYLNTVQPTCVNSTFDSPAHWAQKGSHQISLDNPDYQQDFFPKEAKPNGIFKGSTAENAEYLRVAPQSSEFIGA

With `CN(CCc1c[nH]c2ccccc12)C(=O)c1ccc(-c2ccccc2)cc1` the Activity (NCI-H358 [1]) was 10%, the Activity (NCI-H1299) was “tde” and the Activity (Mus musculus) was “<= 10%”. For the same compound, the Activity (LS174T) was “Active”, the Ratio IC50 (Homo sapiens) was 84 and the Activity (NCI-H358 [2]) was 7%. The AUC(0-inf) [3] was 182 ng·h/mL, the clearance [4] was 88.3 mL/min/kg and the inhibition (A549 [5]) was “Active”. The IC50 [6] was 3.8 µM, the IC50 (CDK9/cyclin T1) was over 1000 µM and the Activity (MiaPaCa) was “Active”. For the same compound, the Activity (NCI-H358 [7]) was “tde”, the IC50 [8] was 2 µM and the Activity (NCI-H358 [9]) was 74%. The efflux ratio [10] was 1.1, the Activity (NCI-H358 [11]) was 72% and the inhibition [12] was “inactive”. The Activity (NCI-H358 [13]) was 10%, the inhibition [14] was “inactive” and the AUC(0-inf) [15] was 189 ng·h/mL. The half-life [16] was 1.16 h, the inhibition [17] was “inactive” and the Activity (milli optical density/minute) (Tubulin (Homo sapiens) [18]) was 0.4. For the same compound, the solubility [19] was 5 µg/mL (≈ 14.1 µM), the inhibition at 1.4 µM (A549 [20]) was 50% and the inhibition [21] was “inactive”. The Activity (milli optical density/minute) (Tubulin (Homo sapiens) [22]) was 6.2, the bioavailability [23] was 9.6% and the inhibition [24] was “inactive”.
